{"data": "Measurements of several laboratories", "A disintegrin and metalloproteinase with thrombospondin motifs 7": "A disintegrin and metalloproteinase with thrombospondin motifs 7 (Homo sapiens, UniProt Q9UKP4)", "HDAC5": "Histone deacetylase 5 (HDAC5, Homo sapiens, UniProt Q9UQL6)", "PDE1C": "Dual specificity calcium/calmodulin-dependent 3',5'-cyclic nucleotide phosphodiesterase 1C (PDE1C, Homo sapiens, UniProt Q14123)", "F11": "Coagulation factor XI (F11, Homo sapiens, UniProt P03951)", "note": "Compare with care: the assays were run in different laboratories."}
{"SMILES": "O=C1NC(=O)[C@](CNC(=O)c2cnn(-c3ccc(F)cc3)n2)(C2CC2)N1", "target": "A disintegrin and metalloproteinase with thrombospondin motifs 7", "assay": "enzyme activity, inhibitor, FRET", "IC50 [nM]": 25.6}
{"SMILES": "O=C(NO)c1cncc(OS(=O)(=O)Oc2ccc3ccccc3c2)c1", "target": "HDAC5", "assay": "enzyme activity, inhibitor, fluorescence", "IC50 [nM]": 8200}
{"SMILES": "CCCC(=O)NCCCN1CCc2c([nH]c3ccc(Cl)cc23)C1", "target": "Sodium-dependent dopamine transporter (SLC6A3, Homo sapiens, UniProt Q01959, F155Y)", "assay": "transporter uptake, inhibitor", "IC50 [nM]": 18200}
{"SMILES": "CCOc1ccccc1/C=C1\\OC(=O)c2c1cc(C)[nH]c2=O", "target": "PDE1C", "assay": "enzyme activity, inhibitor, radiometric", "IC50 [nM]": 147}
{"SMILES": "O=C(NO)c1cncc(OS(=O)(=O)Oc2ccc(-n3ccnc3)cc2)c1", "target": "HDAC5", "assay": "enzyme activity, inhibitor, fluorescence", "IC50 [nM]": 3560}
{"SMILES": "Cn1nccc1[C@]1(CNC(=O)c2ccc(C(F)(F)F)c(F)c2-c2ccc(C(F)(F)F)cc2)NC(=O)NC1=O", "target": "A disintegrin and metalloproteinase with thrombospondin motifs 7", "assay": "enzyme activity, inhibitor, FRET", "IC50 [nM]": 9.5}
{"SMILES": "O=c1oc(-c2ccco2)nc2ccccc12", "target": "F11", "assay": "enzyme activity, inhibitor, absorbance", "conditions": "pH 7.4", "IC50 [nM]": "> 50000"}
{"SMILES": "Cc1cc2c(c(=O)[nH]1)C(=O)O/C2=C\\c1ccc(F)cc1OC(C)C", "target": "PDE1C", "assay": "enzyme activity, inhibitor, radiometric", "IC50 [nM]": 709}
{"SMILES": "Cn1nccc1[C@]1(CNC(=O)c2ccccc2-c2ccc(C(F)(F)F)cc2)NC(=O)NC1=O", "target": "A disintegrin and metalloproteinase with thrombospondin motifs 7", "assay": "enzyme activity, inhibitor, FRET", "IC50 [nM]": 12}
{"SMILES": "O=C(/C=C/c1ccc(O)c2oc(-c3ccc(O)c(O)c3)cc12)O[C@H](Cc1ccc(O)c(O)c1)C(=O)O", "target": "YTH domain-containing family protein 2 (YTHDF2, Homo sapiens, UniProt Q9Y5A9)", "assay": "ligand displacement, FP", "IC50 [nM]": 6000}
{"SMILES": "Cc1cc2c(c(=O)[nH]1)C(=O)O/C2=C\\c1ccccc1OCC1CC1", "target": "PDE1C", "assay": "enzyme activity, inhibitor, radiometric", "IC50 [nM]": 190}
{"SMILES": "COc1ccc(C[C@H]2COC(=O)[C@@H]2Cc2ccc(OCC(=O)Nc3ccc(C(=O)Nc4ccccc4N)cc3)c(OC)c2)cc1OC", "target": "HDAC5", "assay": "enzyme activity, inhibitor", "IC50 [nM]": "> 10000"}
{"SMILES": "O=c1oc(-c2cccnc2)nc2ccccc12", "target": "F11", "assay": "enzyme activity, inhibitor, absorbance", "conditions": "pH 7.4", "IC50 [nM]": "> 50000"}
{"SMILES": "Cn1nccc1[C@]1(CNC(=O)c2ccc(Cl)c(F)c2-c2ccc(C(F)(F)F)cc2)NC(=O)NC1=O", "target": "A disintegrin and metalloproteinase with thrombospondin motifs 7", "assay": "enzyme activity, inhibitor, FRET", "IC50 [nM]": 3.2}
{"SMILES": "Cc1cc2c(c(=O)[nH]1)C(=O)O/C2=C\\c1cc(F)ccc1OCCN1CCOCC1", "target": "PDE1C", "assay": "enzyme activity, inhibitor, radiometric", "IC50 [nM]": 31}
